Laboratory results as given in ChEMBL document CHEMBL1687885, “Ethanesulfohydroxamic acid ester prodrugs of nonsteroidal anti-inflammatory drugs (NSAIDs): synthesis, nitric oxide and nitroxyl release, cyclooxygenase inhibition, anti-inflammatory, and ulcerogenicity index studies” (J Med Chem, 2011).

Assays:
[1] = Induction of HNO release per mol of compound in 0.6 mL MeOH and 0.2 mL of 1 M NaOH after 2 hr by gas chromatographic analysis; assay type: physicochemical
Summary of the method: (§1)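 HNO measured indirectly as N2O under anaerobic conditions: compound at 50 mM in 0.6 mL MeOH plus 0.2 mL 1 M NaOH; headspace (0.25 mL) injected at 2 and 24 h onto GC with thermal conductivity detector and Porapak Q column. % based on 2 mol HNO per mol N2O; mean of three experiments.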

[2] = Induction of HNO release per mol of compound in 0.6 mL MeOH and 0.2 mL of 1 M NaOH after 24 hr by gas chromatographic analysis; assay type: physicochemical; summary of the method: as §1
[3] = Induction of HNO release per mol of compound in 0.6 mL MeOH, 0.2 mL of 1 M NaOH and 100 mM glutathione after 2 hr by gas chromatographic analysis; assay type: physicochemical
Summary of the method: (§2)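 Compound 50 mM in MeOH-based solvent containing 100 mM glutathione and 250 mM NaOH (25 mM NaOH for some compounds); headspace N2O sampled at 2 and 24 h by GC with thermal conductivity detection. % HNO from 2 mol HNO per mol N2O; mean of three.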

[4] = Induction of HNO release per mol of compound in 0.6 mL MeOH, 0.2 mL of 1 M NaOH and 100 mM glutathione after 24 hr by gas chromatographic analysis; assay type: physicochemical; summary of the method: as §2
[5] = molecular target: T1, Prostaglandin G/H synthase 1 (Ovis aries, UniProt P05979); test: Inhibition of ovine COX-1
T1 sequence (P05979 whole entry): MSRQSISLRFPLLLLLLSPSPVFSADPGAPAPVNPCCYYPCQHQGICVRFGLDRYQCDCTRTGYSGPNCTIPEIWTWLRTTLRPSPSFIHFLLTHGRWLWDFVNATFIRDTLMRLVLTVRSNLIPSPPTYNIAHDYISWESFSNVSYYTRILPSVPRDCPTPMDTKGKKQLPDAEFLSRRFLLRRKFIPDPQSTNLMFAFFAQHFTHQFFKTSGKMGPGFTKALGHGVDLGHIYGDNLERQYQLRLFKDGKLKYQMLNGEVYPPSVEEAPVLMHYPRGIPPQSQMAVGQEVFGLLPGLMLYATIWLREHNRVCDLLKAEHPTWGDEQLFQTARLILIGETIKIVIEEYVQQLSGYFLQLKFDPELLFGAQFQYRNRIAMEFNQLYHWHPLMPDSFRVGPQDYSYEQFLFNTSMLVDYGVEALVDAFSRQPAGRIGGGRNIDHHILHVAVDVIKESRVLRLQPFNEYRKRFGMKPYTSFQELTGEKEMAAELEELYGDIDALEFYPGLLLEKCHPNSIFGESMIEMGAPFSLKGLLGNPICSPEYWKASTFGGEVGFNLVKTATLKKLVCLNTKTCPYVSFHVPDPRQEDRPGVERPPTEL

Rattus norvegicus [6] = test: Antiinflammatory activity in po dosed Sprague-Dawley rat assessed as inhibition of carrageenam-induced paw edema administered 1 hr before carrageenan challenge measured after 3 hrs by Plethysmometer; assay type: functional; details: read-out: ID50 (the source's name)
Summary of the method: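 Male Sprague-Dawley rats (160-180 g), three per group; compounds suspended in water with 1% methyl cellulose given orally at no fewer than three doses (2.8-112 mg/kg range) 1 h before subplantar injection of 0.05 mL 1% carrageenan in 0.9% NaCl into right hind paw. Vehicle-only controls. Paw volume measured by plethysmometer at 0 and 3 h; ID50 from dose-response curve.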

Rattus norvegicus [7] = test: Ulcerogenic activity in 12 fasting Sprague-Dawley rat assessed as ulcer index at 80 umol/kg, po measured after 6 hrs by magnifier lenses; assay type: toxicity, organism-based; details: in vivo
Summary of the method: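 Rats fasted (water allowed) 12 h, then given 80 μmol/kg orally suspended in 1.7 mL 1% methylcellulose; vehicle controls. After 6 h, CO2 euthanasia; stomachs opened along greater curvature, rinsed, ulcers counted and measured with magnifier lenses. UI = summed ulcer length (mm) per stomach averaged over n = 3 per group.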

[8] = Chemical stability of the compound in phosphate buffered saline of pH 7.4 assessed as NO release at 50 uM after 1.5 hr by Griess assay; details: buffer, pH 7.4, 1.5 h
[9] = Induction of HNO release per mol of compound in 0.6 mL MeOH and 0.2 mL of 700 mM Tris buffer solution after 2 hr by gas chromatographic analysis
[10] = Induction of HNO release per mol of compound in 0.6 mL MeOH and 0.2 mL of 700 mM Tris buffer solution after 24 hr by gas chromatographic analysis
[11] = Chemical stability of the compound in phosphate buffered containg rat serum of pH 7.4 assessed as NO release at 50 uM after 1.5 hr by Griess assay; details: pH 7.4, 1.5 h
Rattus norvegicus [12] = test: Antiinflammatory activity in Sprague-Dawley rat assessed as inhibition of carrageenam-induced paw edema at 100 mg/kg, po administered 1 hr before carrageenan challenge measured after 3 hrs by Plethysmometer; assay type: functional
Summary of the method: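 Male Sprague-Dawley rats (160-180 g), three per group, received the test compound orally as a suspension in water with 1% methyl cellulose. One hour later, 0.05 mL of 1% carrageenan in 0.9% NaCl was injected subcutaneously into the right hind paw plantar skin. Controls received vehicle alone. Paw volume was read at 0 and 3 h, and % inhibition was reported with SEM (n = 3).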

Rattus norvegicus [13] = test: Antiinflammatory activity in Sprague-Dawley rat assessed as inhibition of carrageenam-induced paw edema at 327 umol/kg, po administered 1 hr before carrageenan challenge measured after 3 hrs by Plethysmometer; assay type: functional
Summary of the method: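 Male Sprague-Dawley rats (160-180 g), three per group. Test agent was suspended in water with 1% methylcellulose and given orally 1 h before 0.05 mL 1% carrageenan in 0.9% NaCl was injected subcutaneously under the plantar skin of the right hind paw. Controls received vehicle only. Paw volume was measured at 0 and 3 h by plethysmometer. Result is % inhibition of inflammation, n = 3, with SEM.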

Row | Compound | Activity [1] | Activity [2] | Activity [3] | Activity [4] | IC50 [5] | ED50 (Rattus norvegicus [6]) | UI (Rattus norvegicus [7]) | Activity [8] | Activity [9] | Activity [10] | Activity [11] | inhibition in vivo at 100 mg/kg (Rattus norvegicus [12]) | inhibition in vivo at 327 µmol/kg (Rattus norvegicus [13])
1 | COc1ccc2c(c1)c(CC(=O)OCCS(=O)(=O)NO)c(C)n2C(=O)c1ccc(Cl)cc1 | 20% | 1% | 1% | 1% | 77.7 µM | 19.1 µmol/kg | 0 | 44.5% | 0% | 0% | 3.2% |  | 
2 | COc1ccc2cc([C@H](C)C(=O)OCCS(=O)(=O)NO)ccc2c1 | 24% | 23% | 2% | 4% | 4.5 µM | 11.8 µmol/kg |  | 52.9% | 0% | 0% | 1.3% |  | 
3 | O=C(Cc1ccccc1)OCCS(=O)(=O)NO | 23% | 21% | 0% | 7% | > 100 µM |  |  | 54.3% | 0% | 0% | 4.8% | 12.4% | 
4 | CC(C)Cc1ccc(C(C)C(=O)OCCS(=O)(=O)NO)cc1 (configuration not stated) | 25% | 24% | 0% | 7% | 1.1 µM |  |  | 46.3% | 0% | 0% | 2.1% |  | 79.5%
5 | CONS(=O)(=O)CCOC(=O)C(C)c1ccc(CC(C)C)cc1 (configuration not stated) | 0% | 0% | 0% | 0% | 14.6 µM |  |  | 4.3% | 0% | 0% | 0.9% |  | 78.9%
6 | CCS(=O)(=O)NO [ETHANESULFONYLHYDROXAMIC ACID] | 24% | 7% | 0% | 0% | > 100 µM |  |  | 54.5% | 0% | 0% | 1.4% |  | 
7 | COc1ccc2c(c1)c(CC(=O)O)c(C)n2C(=O)c1ccc(Cl)cc1 [INDOMETHACIN] |  |  |  |  |  |  | 64.5 |  |  |  |  |  | 
8 | COc1ccc2cc([C@H](C)C(=O)O)ccc2c1 [NAPROXEN] |  |  |  |  |  | 29.7 µmol/kg |  |  |  |  |  |  | 
